Article PMC3873380 (Molecular pharmaceutics, 2013)

System: SK-OV-3 cells
Experiment: Confocal microscopy on live cells
Assay type: cell-based, human
Conditions: F′-PEpYLGLD 5 μM alone, opti-MEM, 2 h, 37 °C
Method in brief: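 SK-OV-3 seeded at 1 × 10^5 cells/well on coverslips overnight in EMEM, then rinsed with opti-MEM. Exposed to treatments in opti-MEM for 2 h at 37 °C, washed three times with PBS and mounted. Imaged by laser scanning confocal, 20× objective, sequential frame mode. Channels: FITC (ex 488, em 500–550 nm), DAPI (ex 405, em 425–475 nm), DIC.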

intracellular fluorescence of F′-PEpYLGLD alone (confocal): No green fluorescence was observed
Substance: F′-PEpYLGLD
